Data taken from ChEMBL document CHEMBL2417357, “Synthesis and antiprotozoal activities of benzyl phenyl ether diamidine derivatives” (Eur J Med Chem, 2013).
The source made the active and inactive calls. No cut-off for these calls is given here.

System: Trypanosoma brucei rhodesiense
Assay: Antitrypanosomal activity against Trypanosoma brucei rhodesiense STIB900 infected in NMRI mouse assessed as cured animal at 100 mg/kg, po administered for 4 days
Format: functional, organism-based
Parameters: dose 100 mg/kg
Details: not given
In short: (§1)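 Acute model in female NMRI mice infected with T. b. rhodesiense STIB900. Single daily doses given for four days, intraperitoneally or orally. Mice surviving 60 days post-infection without parasitaemia relapse counted as cured; result reported as cured/infected out of 4 mice per group, with mean survival in days.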

SMILES	Activity
Cl.Cl.N/C(=N\O)c1cccc(COc2c(Br)cc(/C(N)=N/O)cc2Br)c1	Active

System: Trypanosoma brucei rhodesiense
Assay: Antitrypanosomal activity against Trypanosoma brucei rhodesiense STIB900 infected in NMRI mouse assessed as cured animal at 2 mg/kg, ip administered for 4 days
Format: functional, organism-based
Parameters: dose 2 mg/kg
Details: not given
In short: (§2)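 Female NMRI mice, acute infection model with T. b. rhodesiense STIB900. Compound given as a single daily dose for four days, intraperitoneally or orally. Cure means survival to 60 days post-infection without parasitaemia relapse. Mean survival recorded in days.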

SMILES	Activity
Nc1nc(N)nc(Nc2ccc([As]3SCC(CO)S3)cc2)n1 (configuration not stated) [MELARSOPROL]	Active

System: Trypanosoma brucei rhodesiense
Assay: Antitrypanosomal activity against Trypanosoma brucei rhodesiense STIB900 infected in NMRI mouse assessed as cured animal at 20 mg/kg, ip administered for 4 days
Format: functional, organism-based
Parameters: dose 20 mg/kg
Details: not given
In short: as §1

SMILES	Activity
N=C(N)c1ccc(OCc2cccc(C(=N)N)c2)cc1	inactive
N=C(N)c1cccc(COc2cccc(C(=N)N)c2)c1	inactive

System: Trypanosoma brucei rhodesiense
Assay: Antitrypanosomal activity against Trypanosoma brucei rhodesiense STIB900 infected in NMRI mouse assessed as cured animal at 25 mg/kg, po administered for 4 days
Format: functional, organism-based
Parameters: dose 25 mg/kg
Details: not given
In short: as §1

SMILES	Activity
Cl.Cl.N/C(=N\O)c1cccc(COc2c(Br)cc(/C(N)=N/O)cc2Br)c1	inactive

System: Trypanosoma brucei rhodesiense
Assay: Antitrypanosomal activity against Trypanosoma brucei rhodesiense STIB900 infected in NMRI mouse assessed as cured animal at 5 mg/kg, ip administered for 4 days
Format: functional, organism-based
Parameters: dose 5 mg/kg
Details: not given
In short: as §1

SMILES	Activity
N=C(N)c1ccc(COc2cccc(C(=N)N)c2)cc1	inactive
N=C(N)c1cccc(COc2c(Cl)cc(C(=N)N)cc2Cl)c1	inactive
N=C(N)c1cccc(COc2c(Br)cc(C(=N)N)cc2Br)c1	inactive
N=C(N)c1cccc(COc2ccc(C(=N)N)cc2Cl)c1	inactive
N=C(N)c1ccc(COc2c(Br)cc(C(=N)N)cc2Br)cc1	inactive

System: Trypanosoma brucei rhodesiense
Assay: Antitrypanosomal activity against Trypanosoma brucei rhodesiense STIB900 infected in NMRI mouse assessed as mean survival days at 25 mg/kg, po administered for 4 days
Format: functional
Details: not given
In short: as §2

SMILES	MSD [days]
Cl.Cl.N/C(=N\O)c1cccc(COc2c(Br)cc(/C(N)=N/O)cc2Br)c1	20.75
Cl.Cl.N/C(=N\O)c1ccc(COc2ccc(/C(N)=N/O)cc2)cc1	>31.7

System: Trypanosoma brucei rhodesiense
Assay: Antitrypanosomal activity against Trypanosoma brucei rhodesiense STIB900 infected in NMRI mouse assessed as mean survival days at 100 mg/kg, po administered for 4 days
Format: functional
Details: not given
In short: as §2

SMILES	MSD [days]
Cl.Cl.N/C(=N\O)c1cccc(COc2c(Br)cc(/C(N)=N/O)cc2Br)c1	>60
Cl.Cl.N/C(=N\O)c1ccc(COc2ccc(/C(N)=N/O)cc2)cc1	>46.25

System: Trypanosoma brucei rhodesiense
Assay: Antitrypanosomal activity against Trypanosoma brucei rhodesiense STIB900 infected in NMRI mouse assessed as mean survival days at 2 mg/kg, ip administered for 4 days
Format: functional
Details: route intraperitoneal
In short: as §2

SMILES	MSD [days]
Nc1nc(N)nc(Nc2ccc([As]3SCC(CO)S3)cc2)n1 (configuration not stated) [MELARSOPROL]	>60

System: Trypanosoma brucei rhodesiense
Assay: Antitrypanosomal activity against Trypanosoma brucei rhodesiense STIB900 infected in NMRI mouse assessed as mean survival days at 20 mg/kg, ip administered for 4 days
Format: functional
Details: route intraperitoneal
In short: as §2

SMILES	MSD [days]
N=C(N)c1ccc(OCc2cccc(C(=N)N)c2)cc1	25.25
N=C(N)c1cccc(COc2cccc(C(=N)N)c2)c1	19.8

System: L6
Assay: Cytotoxicity against rat L6 cells after 72 hrs by Alamar blue assay
Format: cell-based
Details: L6, 72 h
In short: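 Rat L6 myoblast cells; cytotoxic IC50 taken as the average of duplicate determinations.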

SMILES	IC50 [µM]
N=C(N)c1ccc(OCc2cccc(C(=N)N)c2)cc1	5.93
N=C(N)c1ccc(COc2cccc(C(=N)N)c2)cc1	19.3
N=C(N)c1cccc(COc2c(Cl)cc(C(=N)N)cc2Cl)c1	0.57
Cl.Cl.N/C(=N\O)c1cccc(COc2c(Br)cc(/C(N)=N/O)cc2Br)c1	26.8
N=C(N)c1cccc(COc2cccc(C(=N)N)c2)c1	24
N=C(N)c1cccc(COc2c(Br)cc(C(=N)N)cc2Br)c1	4.7
Cl.Cl.N/C(=N\O)c1ccc(COc2ccc(/C(N)=N/O)cc2)cc1	8.28
N=C(N)c1cccc(COc2ccc(C(=N)N)cc2Cl)c1	13.9
N=C(N)c1ccc(COc2c(Br)cc(C(=N)N)cc2Br)cc1	21.5

System: Trypanosoma brucei rhodesiense
Assay: Antitrypanosomal activity against Trypanosoma brucei rhodesiense STIB900 infected in NMRI mouse assessed as mean survival days at 5 mg/kg, ip administered for 4 days
Format: functional
Details: route intraperitoneal
In short: as §2

SMILES	MSD [days]
N=C(N)c1ccc(COc2cccc(C(=N)N)c2)cc1	19
N=C(N)c1cccc(COc2c(Cl)cc(C(=N)N)cc2Cl)c1	27.5
N=C(N)c1cccc(COc2c(Br)cc(C(=N)N)cc2Br)c1	>35.25
N=C(N)c1cccc(COc2ccc(C(=N)N)cc2Cl)c1	24.5
N=C(N)c1ccc(COc2c(Br)cc(C(=N)N)cc2Br)cc1	30

System: Leishmania donovani
Assay: Antileishmanial activity against amastigotes of Leishmania donovani MHOM/SD/62/IS-CL2D
Format: functional, organism-based
Details: not given
In short: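 Axenic amastigotes of L. donovani MHOM/SD/62/IS-CL2D; IC50 taken as the average of at least two determinations.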

SMILES	IC50 [µM]
N=C(N)c1ccc(COc2cccc(C(=N)N)c2)cc1	42.1
N=C(N)c1cccc(COc2c(Cl)cc(C(=N)N)cc2Cl)c1	6.51
Cl.Cl.N/C(=N\O)c1cccc(COc2c(Br)cc(/C(N)=N/O)cc2Br)c1	61.1
N=C(N)c1cccc(COc2c(Br)cc(C(=N)N)cc2Br)c1	3.37
Cl.Cl.N/C(=N\O)c1ccc(COc2ccc(/C(N)=N/O)cc2)cc1	> 100
N=C(N)c1cccc(COc2ccc(C(=N)N)cc2Cl)c1	2.91
N=C(N)c1ccc(COc2c(Br)cc(C(=N)N)cc2Br)cc1	4.09

System: not listed separately
Assay: Selectivity index, ratio of IC50 for rat L6 cells to IC50 for amastigotes of Leishmania donovani
Format: toxicity, cell-based
Details: read-out: Ratio IC50
In short: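 SI = IC50 in rat L6 myoblasts / IC50 against L. donovani MHOM/SD/62/IS-CL2D axenic amastigotes. The amastigote IC50 is the average of at least two determinations; the L6 IC50 is the average of duplicates.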

SMILES	selectivity ratio
N=C(N)c1ccc(COc2cccc(C(=N)N)c2)cc1	< 1
N=C(N)c1cccc(COc2c(Cl)cc(C(=N)N)cc2Cl)c1	< 1
Cl.Cl.N/C(=N\O)c1cccc(COc2c(Br)cc(/C(N)=N/O)cc2Br)c1	< 1
N=C(N)c1cccc(COc2c(Br)cc(C(=N)N)cc2Br)c1	1
Cl.Cl.N/C(=N\O)c1ccc(COc2ccc(/C(N)=N/O)cc2)cc1	< 1
N=C(N)c1cccc(COc2ccc(C(=N)N)cc2Cl)c1	5
N=C(N)c1ccc(COc2c(Br)cc(C(=N)N)cc2Br)cc1	5

System: not listed separately
Assay: Selectivity index, ratio of IC50 for rat L6 cells to IC50 for chloroquine-resistant Plasmodium falciparum K1
Format: toxicity, cell-based
Details: read-out: Ratio IC50
In short: (§3)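 SI = IC50 in rat L6 myoblasts / IC50 against the parasite (T. b. rhodesiense STIB900 or P. falciparum K1). Each IC50 is the average of duplicate determinations.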

SMILES	selectivity ratio
N=C(N)c1ccc(OCc2cccc(C(=N)N)c2)cc1	168
N=C(N)c1ccc(COc2cccc(C(=N)N)c2)cc1	99
N=C(N)c1cccc(COc2c(Cl)cc(C(=N)N)cc2Cl)c1	3
Cl.Cl.N/C(=N\O)c1cccc(COc2c(Br)cc(/C(N)=N/O)cc2Br)c1	4
N=C(N)c1cccc(COc2cccc(C(=N)N)c2)c1	198
N=C(N)c1cccc(COc2c(Br)cc(C(=N)N)cc2Br)c1	39
Cl.Cl.N/C(=N\O)c1ccc(COc2ccc(/C(N)=N/O)cc2)cc1	< 1
N=C(N)c1cccc(COc2ccc(C(=N)N)cc2Cl)c1	275
N=C(N)c1ccc(COc2c(Br)cc(C(=N)N)cc2Br)cc1	849

System: Plasmodium falciparum
Assay: Antiplasmodial activity against chloroquine-resistant Plasmodium falciparum K1
Format: functional, organism-based
Details: not given
In short: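 Chloroquine-resistant K1 strain tested in vitro. IC50 is the average of duplicate determinations.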

SMILES	IC50 [µM]
N=C(N)c1ccc(OCc2cccc(C(=N)N)c2)cc1	0.035
N=C(N)c1ccc(COc2cccc(C(=N)N)c2)cc1	0.195
N=C(N)c1cccc(COc2c(Cl)cc(C(=N)N)cc2Cl)c1	0.185
Cl.Cl.N/C(=N\O)c1cccc(COc2c(Br)cc(/C(N)=N/O)cc2Br)c1	7.56
N=C(N)c1cccc(COc2cccc(C(=N)N)c2)c1	0.121
N=C(N)c1cccc(COc2c(Br)cc(C(=N)N)cc2Br)c1	0.12
Cl.Cl.N/C(=N\O)c1ccc(COc2ccc(/C(N)=N/O)cc2)cc1	9.49
N=C(N)c1cccc(COc2ccc(C(=N)N)cc2Cl)c1	0.051
N=C(N)c1ccc(COc2c(Br)cc(C(=N)N)cc2Br)cc1	0.025

System: not listed separately
Assay: Selectivity index, ratio of IC50 for rat L6 cells to IC50 for Trypanosoma brucei rhodesiense STIB900
Format: toxicity, cell-based
Details: read-out: Ratio IC50
In short: as §3

SMILES	selectivity ratio
N=C(N)c1ccc(OCc2cccc(C(=N)N)c2)cc1	250
N=C(N)c1ccc(COc2cccc(C(=N)N)c2)cc1	694
N=C(N)c1cccc(COc2c(Cl)cc(C(=N)N)cc2Cl)c1	57
Cl.Cl.N/C(=N\O)c1cccc(COc2c(Br)cc(/C(N)=N/O)cc2Br)c1	4
N=C(N)c1cccc(COc2cccc(C(=N)N)c2)c1	248
N=C(N)c1cccc(COc2c(Br)cc(C(=N)N)cc2Br)c1	1270
Cl.Cl.N/C(=N\O)c1ccc(COc2ccc(/C(N)=N/O)cc2)cc1	< 1
N=C(N)c1cccc(COc2ccc(C(=N)N)cc2Cl)c1	1900
Nc1nc(N)nc(Nc2ccc([As]3SCC(CO)S3)cc2)n1 (configuration not stated) [MELARSOPROL]	1220
N=C(N)c1ccc(COc2c(Br)cc(C(=N)N)cc2Br)cc1	1260

System: Trypanosoma brucei rhodesiense
Assay: Antitrypanosomal activity against Trypanosoma brucei rhodesiense STIB900 after 72 hrs by Alamar blue assay
Format: functional, organism-based
Details: STIB900, 72 h

SMILES	IC50 [µM]
N=C(N)c1ccc(OCc2cccc(C(=N)N)c2)cc1	0.024
N=C(N)c1ccc(COc2cccc(C(=N)N)c2)cc1	0.028
N=C(N)c1cccc(COc2c(Cl)cc(C(=N)N)cc2Cl)c1	0.01
Cl.Cl.N/C(=N\O)c1cccc(COc2c(Br)cc(/C(N)=N/O)cc2Br)c1	6.89
N=C(N)c1cccc(COc2cccc(C(=N)N)c2)c1	0.097
N=C(N)c1cccc(COc2c(Br)cc(C(=N)N)cc2Br)c1	0.004
Cl.Cl.N/C(=N\O)c1ccc(COc2ccc(/C(N)=N/O)cc2)cc1	> 238
N=C(N)c1cccc(COc2ccc(C(=N)N)cc2Cl)c1	0.007
N=C(N)c1ccc(COc2c(Br)cc(C(=N)N)cc2Br)cc1	0.017
